# pKd: −log10 of the molar value.
# Tests used:
# [1] = Binding affinity of [125I]T4 to rat liver nuclear extract (CONTROL)
# Outline: (§1)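 Male Sprague–Dawley rats (200–250 g), five per group, gavaged with TCDD (0, 12, 25, 37 or 50 µg/kg) in corn oil at 0.1 mL/kg; controls got corn oil. Livers were taken after 9 days and pooled per group. Nuclear extract (10 µg protein, buffer B, pH 7.6) was incubated 2 h at 25 °C with 0.1–2.4 nM [125I]T4. Bound ligand was isolated on Sephadex G-25, specific binding taken as total minus excess-T4, Scatchard analysis, duplicates.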
# Rattus norvegicus [2] = test: Liver weight was determined in TCDD-treated rats at a dose of 37 ug/Kg; assay type: functional
# Outline: (§2)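 Male Sprague–Dawley rats (200–250 g, 6 weeks old), in groups of five, were dosed by gavage with TCDD at 0, 12, 25, 37 or 50 µg/kg body weight in corn oil (0.1 mL/kg). Controls received corn oil alone. Animals were killed by CO2 9 days after dosing.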
# Rattus norvegicus [3] = test: Serum T4 level was determined in TCDD-treated rat at a dose of 50 ug/Kg; assay type: functional, organism-based; outline: as §2
# [4] = Binding affinity of [125I]T4 to rat liver nuclear extract at a dose of 12 ug/Kg; outline: as §1
# Rattus norvegicus [5] = test: Serum T4 level was determined in TCDD-treated rat at a dose of 25 ug/Kg; assay type: functional, organism-based; outline: as §2
# Rattus norvegicus [6] = test: Body weight was determined in TCDD-treated rats at a dose of 37 ug/Kg; assay type: functional; outline: as §2
# Rattus norvegicus [7] = test: Number of T4 binding sites in rat liver from TCDD treated rats at a dose of 37 ug/Kg; assay type: functional; outline: as §1
# Rattus norvegicus [8] = test: Liver weight was determined in TCDD-treated rats at a dose of 25 ug/Kg; assay type: functional; outline: as §2
# Rattus norvegicus [9] = species: Rattus norvegicus; test: Serum T4 level was determined in rats; assay type: functional, organism-based; outline: as §2
# [10] = Binding affinity of [125I]-T4 to rat liver nuclear extract at a dose of 37 ug/Kg; outline: as §1
# Rattus norvegicus [11] = test: Body weight was determined in TCDD-treated rats at a dose of 50 ug/Kg; assay type: functional; outline: as §2
# Rattus norvegicus [12] = species: Rattus norvegicus; test: Body weight (after treatment) was determined; assay type: functional; outline: as §2
# Rattus norvegicus [13] = test: Liver weight was determined in TCDD-treated rat at a dose of 12 ug/Kg; assay type: functional; outline: as §2
# Rattus norvegicus [14] = test: Body weight was determined in TCDD-treated rat at a dose of 12 ug/Kg; assay type: functional; outline: as §2
# Rattus norvegicus [15] = test: Number of T4 binding sites in rat liver from TCDD treated rats at a dose of 12 ug/Kg; assay type: functional; outline: as §1
# Rattus norvegicus [16] = test: Liver weight was determined in TCDD-treated rats at a dose of 50 ug/Kg; assay type: functional; outline: as §2
# Rattus norvegicus [17] = test: Serum T4 level was determined in TCDD-treated rat at a dose of 37 ug/kg; assay type: functional, organism-based; outline: as §2
# [18] = Binding affinity of [125I]T4 to rat liver nuclear extract at a dose of 25 ug/Kg; outline: as §1
# Rattus norvegicus [19] = test: Number of T4 binding sites in rat liver from TCDD treated rats at a dose of 50 ug/Kg; assay type: functional; outline: as §1
# Rattus norvegicus [20] = test: Serum T4 level was determined in TCDD-treated rat at a dose of 12 ug/Kg; assay type: functional, organism-based; outline: as §2
# Rattus norvegicus [21] = test: Number of T4 binding sites in rat liver from TCDD treated rats at a dose of 25 ug/Kg; assay type: functional; outline: as §1
# Rattus norvegicus [22] = species: Rattus norvegicus; test: Number of T4 binding sites in rat liver from TCDD treated rats; assay type: functional; outline: as §1
# [23] = Binding affinity of [125I]T4 to rat liver nuclear extract at a dose of 50 ug/Kg; outline: as §1
# Rattus norvegicus [24] = test: Body weight was determined in TCDD-treated rats at a dose of 25 ug/Kg; assay type: functional; outline: as §2
# Rattus norvegicus [25] = species: Rattus norvegicus; test: Liver weight was determined in rats; assay type: functional; outline: as §2
smiles,measurement,setting,value
"Clc1cc2c(cc1Cl)Oc1cc(Cl)c(Cl)cc1O2 [2,3,7,8-TETRACHLORODIBENZO-P-DIOXIN]",pKd,[1],9.15
same,Weight,Rattus norvegicus [2],<19.3 g
same,Serum T4,Rattus norvegicus [3],< 4.2 µg/dL
same,pKd,[4],9.32
same,Serum T4,Rattus norvegicus [5],< 4.4 µg/dL
same,Weight,Rattus norvegicus [6],<274 g
same,Activity,Rattus norvegicus [7],<8.71 nM/mg
same,Weight,Rattus norvegicus [8],<18.3 g
same,Serum T4,Rattus norvegicus [9],7.6 µg/dL
same,pKd,[10],9.16
same,Weight,Rattus norvegicus [11],<271 g
same,Weight,Rattus norvegicus [12],302 g
same,Weight,Rattus norvegicus [13],<18.9 g
same,Weight,Rattus norvegicus [14],293 g
same,Activity,Rattus norvegicus [15],<4.06 nM/mg
same,Weight,Rattus norvegicus [16],<19.9 g
same,Serum T4,Rattus norvegicus [17],< 4.1 µg/dL
same,pKd,[18],9.25
same,Activity,Rattus norvegicus [19],<6.65 nM/mg
same,Serum T4,Rattus norvegicus [20],< 5.6 µg/dL
same,Activity,Rattus norvegicus [21],<4.12 nM/mg
same,Activity,Rattus norvegicus [22],<3.24 nM/mg
same,pKd,[23],9.14
same,Weight,Rattus norvegicus [24],<273 g
same,Weight,Rattus norvegicus [25],15.1 g

# Reference: ChEMBL document CHEMBL1123874, “Polychlorinated biphenyls and related compound interactions with specific binding sites for thyroxine in rat liver nuclear extracts” (J Med Chem, 1987)
